One experiment concerns the target Histone deacetylase 2 (Homo sapiens, UniProt Q92769). As to the kind of experiment: Inhibition of HDAC2.
A further experiment concerns the target Histone deacetylase 3 (Homo sapiens, UniProt O15379).
Experiment [1] relates to HeLa. As to the kind of experiment: Selectivity ratio for induction of p21 promoter gene in human HeLa cells to induction of klf2 promoter gene in human A204 cells at 10 uM. The format is functional.
The target of the next experiment is Histone deacetylase 1 (Homo sapiens, UniProt Q13547). As to the kind of experiment: Inhibition of HDAC1.
Experiment [2] has as its system A204. As to the kind of experiment: Induction of klf2 promoter gene in human A204 cells assessed as percent induction activity at 3 uM relative to SNDX-275. The format is functional.
Experiment [3] concerns HeLa. As to the kind of experiment: Induction of p21 promoter gene in human HeLa cells assessed as percent induction activity at 10 uM relative to SNDX-275. It counts as functional.
The test system of experiment [4] is HeLa. As to the kind of experiment: Induction of p21 promoter gene in human HeLa cells assessed as percent induction activity at 3 uM relative to SNDX-275. The format is functional.
The subject of experiment [5] is A204. As to the kind of experiment: Induction of klf2 promoter gene in human A204 cells assessed as percent induction activity at 10 uM relative to SNDX-275. It counts as functional.
Experiment [6] deals with HeLa. As to the kind of experiment: Selectivity ratio for induction of p21 promoter gene in human HeLa cells to induction of klf2 promoter gene in human A204 cells at 3 uM. It counts as functional.
The subject of experiment [7] is A204. As to the kind of experiment: Antiproliferative activity against human A204 cells assessed as growth at 10 uM after 24 hrs. It counts as functional. Particulars: A204, 24 h, read-out: Activity. An outline of the steps:
(§1)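 HeLa and A204 cells exposed to test agents at 3 or 10 µM for 24 h. Growth is expressed as percent of vehicle-treated control cells.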

For experiment [8], the system named is HeLa. As to the kind of experiment: Antiproliferative activity against human HeLa cells assessed as growth at 10 uM after 24 hrs. The format is functional. Particulars: read-out: Activity. An outline of the steps:
as §1

Experiment [9] has as its system HeLa. As to the kind of experiment: Antiproliferative activity against human HeLa cells assessed as growth at 3 uM after 24 hrs. The format is functional. The settings on record: read-out: Activity. An outline of the steps:
as §1

For experiment [10], the system named is A204. As to the kind of experiment: Antiproliferative activity against human A204 cells assessed as growth at 3 uM after 24 hrs. Particulars: A204, 24 h, read-out: Activity. It counts as functional. The method in brief:
as §1

For the next experiment, the system named is U2OS. As to the kind of experiment: Antiproliferative activity against human U2OS cells after 72 hrs by tetrazolium dye assay. The format is functional. An outline of the steps: (§2)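 Tetrazolium dye proliferation assay over 72 h, with half-log serial dilutions from 30 µM down to 100 nM. GI50 was derived from the dose-response.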
A further experiment has as its system HepG2. As to the kind of experiment: Antiproliferative activity against human HepG2 cells after 72 hrs by tetrazolium dye assay. The format is functional. Particulars: HepG2, 72 h. An outline of the steps:
as §2

Experiment [11] relates to HCT-116. As to the kind of experiment: Induction of acetylated H4 level in human HCT116 cells after 24 hrs. It counts as functional, cell-based. An outline of the steps: (§3)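 HCT-116 cells treated for 24 h across a range of concentrations. Acetylated histone H4 and endogenous p21, or cell-cycle distribution, were assessed.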
Experiment [12] has as its system HCT-116. As to the kind of experiment: Cell cycle arrest in human HCT116 cells after 24 hrs. It counts as functional, cell-based. The method in brief: as §3
A further experiment has as its system HL-60. As to the kind of experiment: Antiproliferative activity against human HL60 cells after 72 hrs by tetrazolium dye assay. It counts as functional. Particulars: HL-60, 72 h. An outline of the steps: as §2
The test system of experiment [13] is HeLa. As to the kind of experiment: Antiproliferative activity against human HeLa cells after 72 hrs by tetrazolium dye assay. The format is functional. The method in brief: as §2
Another experiment concerns MCF7. As to the kind of experiment: Antiproliferative activity against human MCF7 cells after 72 hrs by tetrazolium dye assay. The format is functional. The settings on record: MCF7, 72 h. The method in brief: as §2
The test system of experiment [14] is HCT-116. As to the kind of experiment: Antiproliferative activity against human HCT116 cells after 72 hrs by tetrazolium dye assay. The format is functional. The settings on record: HCT-116, 72 h. The method in brief:
as §2

The subject of experiment [15] is HCT-116. As to the kind of experiment: Induction of apoptosis in human HCT116 cells after 48 hrs by annexin V/FACS analysis. The format is functional, cell-based. The method in brief:
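HCT-116 cells exposed for 48 h to several concentrations or vehicle. Apoptosis was scored as percent annexin V-positive cells by FACS.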

In experiment [16] the test system is HCT-116. As to the kind of experiment: Induction of endogenous p21 level in human HCT116 cells after 24 hrs. The format is functional, cell-based. An outline of the steps: as §3

The structures appear in SMILES notation.

Histone deacetylase 3, sequence (O15379 whole entry): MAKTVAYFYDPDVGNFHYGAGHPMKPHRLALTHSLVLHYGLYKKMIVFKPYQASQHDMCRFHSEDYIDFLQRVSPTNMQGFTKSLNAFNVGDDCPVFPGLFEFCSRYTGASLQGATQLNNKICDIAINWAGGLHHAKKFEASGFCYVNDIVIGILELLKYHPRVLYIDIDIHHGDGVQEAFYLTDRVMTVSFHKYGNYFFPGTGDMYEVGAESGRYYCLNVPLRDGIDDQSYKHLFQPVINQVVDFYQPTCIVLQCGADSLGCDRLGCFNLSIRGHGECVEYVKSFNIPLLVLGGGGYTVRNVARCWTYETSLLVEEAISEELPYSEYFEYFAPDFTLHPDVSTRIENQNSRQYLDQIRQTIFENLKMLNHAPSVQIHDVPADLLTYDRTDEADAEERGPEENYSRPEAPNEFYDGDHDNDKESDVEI
Histone deacetylase 1, sequence (Q13547 whole entry): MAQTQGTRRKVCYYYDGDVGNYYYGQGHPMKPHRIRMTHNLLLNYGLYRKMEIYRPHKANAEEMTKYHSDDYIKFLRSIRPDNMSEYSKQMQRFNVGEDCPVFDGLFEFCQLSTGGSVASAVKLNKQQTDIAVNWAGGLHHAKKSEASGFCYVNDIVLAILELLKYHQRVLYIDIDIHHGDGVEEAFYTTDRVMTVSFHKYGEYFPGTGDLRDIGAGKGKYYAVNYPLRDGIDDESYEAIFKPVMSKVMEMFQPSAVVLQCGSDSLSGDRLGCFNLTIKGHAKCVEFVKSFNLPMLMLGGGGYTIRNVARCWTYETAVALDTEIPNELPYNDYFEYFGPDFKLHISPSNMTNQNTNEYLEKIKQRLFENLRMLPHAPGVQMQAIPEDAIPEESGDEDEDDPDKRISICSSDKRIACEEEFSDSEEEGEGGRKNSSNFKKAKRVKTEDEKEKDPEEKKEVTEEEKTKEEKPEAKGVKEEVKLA
Histone deacetylase 2, sequence (Q92769 whole entry): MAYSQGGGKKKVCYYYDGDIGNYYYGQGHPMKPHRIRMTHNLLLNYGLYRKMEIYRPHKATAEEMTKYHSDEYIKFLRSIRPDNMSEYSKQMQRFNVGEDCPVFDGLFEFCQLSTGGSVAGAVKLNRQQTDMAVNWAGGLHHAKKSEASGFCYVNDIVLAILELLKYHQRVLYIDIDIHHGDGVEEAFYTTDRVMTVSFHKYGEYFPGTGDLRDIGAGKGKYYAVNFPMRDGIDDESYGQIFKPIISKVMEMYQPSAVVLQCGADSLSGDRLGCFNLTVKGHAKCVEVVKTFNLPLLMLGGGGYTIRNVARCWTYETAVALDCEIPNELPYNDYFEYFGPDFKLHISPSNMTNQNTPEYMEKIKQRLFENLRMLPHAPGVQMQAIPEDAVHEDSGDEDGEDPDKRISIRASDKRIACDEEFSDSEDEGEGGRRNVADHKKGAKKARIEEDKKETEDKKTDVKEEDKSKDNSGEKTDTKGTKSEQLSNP

In the case of `Nc1ccccc1NC(=O)/C=C/c1ccc(C(NCCC2CCOCC2)C(=O)Nc2ccc(C(F)(F)F)cc2)cc1` (stereo unspecified), the half-maximal inhibitory concentration (IC50) against Histone deacetylase 2 is 0.8 µM; against Histone deacetylase 3, 1 µM; against Histone deacetylase 1, 0.2 µM. For the same compound, the Activity with HeLa [1] was found to be 1.1; in the experiment on A204 [2] it was 55%; in the experiment on HeLa [3] it was 64%; with HeLa [4], 53%; with A204 [5] it was 58%; in the experiment on HeLa [6], 1.
As for `Nc1ccccc1NC(=O)/C=C/c1ccc(C(NCCN2CCCCC2)C(=O)Nc2ccc(-c3ccc(C4CC4)cc3)cc2)cc1` (stereo unspecified), the half-maximal inhibitory concentration (IC50) at Histone deacetylase 2 was determined as 0.24 µM; at Histone deacetylase 3, 0.36 µM; against Histone deacetylase 1, 0.05 µM. The growth at 10 µM with A204 [7] was 89%; in the experiment on HeLa [8] it was 81%. The Activity was found to be 2.1 in the experiment on HeLa [1]; 65% in the experiment on A204 [2]; 187% with HeLa [3]; 143% in the experiment with HeLa [4]; 90% in the experiment with A204 [5]; 2.2 in the experiment on HeLa [6]. The growth at 3 µM in the experiment with HeLa [9] worked out at 103%; in the experiment with A204 [10] it was 93%.
Regarding `Nc1ccccc1NC(=O)/C=C/c1ccc(C(NCCN2CCOCC2)C(=O)Nc2ccc(C(F)(F)F)cc2)cc1` (stereo unspecified), the GI50 amounted to 1 µM with U2OS; 1.7 µM in the experiment on HepG2; 0.4 µM in the experiment with HL-60; 2.2 µM in the experiment with HeLa [13]; 1.9 µM in the experiment with MCF7; 1 µM in the experiment with HCT-116 [14]. Moreover, the values for the IC50 against Histone deacetylase 2, against Histone deacetylase 3 and on Histone deacetylase 1 were 0.29 µM, 0.46 µM and 0.06 µM, respectively. In addition, the Activity entry is “Dose-dependent effect” in the experiment on HCT-116 [11]; “Dose-dependent effect” in the experiment with HCT-116 [12]; 3.1 with HeLa [1]; 64% in the experiment on A204 [2]; 116% in the experiment on HeLa [3]; “Dose-dependent effect” in the experiment with HCT-116 [15]. Also, the Activity is 86% with HeLa [4], 38% with A204 [5], “Dose-dependent effect” with HCT-116 [16] and 1.4 in the experiment on HeLa [6].

The values above are taken from ChEMBL document CHEMBL1641604, “Application of p21 and klf2 reporter gene assays to identify selective histone deacetylase inhibitors for cancer therapy” (Bioorg Med Chem Lett, 2011).
